Reference: the array DNA melting data of Ke et al. (doi:10.1101/2024.01.08.574731)

Experiments:
[1] = folding enthalpy; higher = less favourable; fluorescence melt of hairpins on a sequencing array, two-state fit; conditions: sodium 0.088 M
How it was run: (§1)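 Folding enthalpy and melting temperature were estimated with bootstrapped two-state fits and combined across four replicates by inverse-variance weighting, with fitted temperatures raised by 9.35 °C to match UV melts. The data were Cy3 fluorescence of library hairpins, with annealed Cy3 and quencher oligos, on a sequenced MiSeq flow cell in 50 mM Na-HEPES pH 8.0, 25 mM NaCl, imaged in 2.5 °C steps up to 60 °C and normalised to pre-quench Cy3 and control constructs.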

[2] = melting temperature; fluorescence melt of hairpins on a sequencing array, two-state fit, raised by 9.35 °C to match UV melts; conditions: sodium 0.088 M
How it was run: as §1

Sequence	folding enthalpy [1] [kcal/mol]	Tm [2] [°C]
GCGTGCATACGC ((((....))))	-24.6	68.7
GCACCGCGAAAGCCTTGC (((..((....))..)))	-14.8	37
GATCTTGCAAAGATC ((((((...))))))	-41	55
GATCTCTACAGAGATC ((((((....))))))	-45.2	55.8
GCATGCGAAAGCAATGC ((((((....))).)))	-31	64.2
GTGTTCGGAAACGGACAC ((((.((....)).))))	-44.6	55
GGGCACGAAAGTGGACCC ((((((....)))..)))	-17.9	53.6
ATTCGGAAACGAAT (((((....)))))	-18.4	44.8
GCGTCAAACGC ((((...))))	-16.7	50.8
GGTTTATCGAAAGATACC (((..(((....))))))	-12.3	28
GATCTGTAGACAGATC ((((((....))))))	-35.5	50.8
GCGGAGACCCGC ((((....))))	-20.5	52.8
GCGCTGCGAAAGCCACGC (((..((....))..)))	-19.7	52.7
GTACTTCCGAAAGGATAC (((..(((....))))))	-10.3	24.9
GATCGCGGAAACGCGACC (.(((((....))))).)	-10.5	49.2
CGTTGCGGAAACGCGACG (((.(((....))).)))	-30.5	67.4
GAGTAGGGAAACCCACTC ((((.((....)).))))	-32	39.6
GCCTCGCGAAAGCAAGGC ((((.((....)).))))	-30	65.1
GCCTCGCGAAAGCTCGGC (((..((....))..)))	-26.6	46.4
GGGAATCCGAAAGGACCC (((..(((....))))))	-18.1	38.1
GGGCCTCGAAAGAGCCC (((.(((....))))))	-37.9	62.3
GGTGGCGAAAGCCTACC ((((((....))).)))	-17.1	56.2
GTGATGCGAAAGCACAC (((.(((....))))))	-25.8	53.5
GTTCTCGAAAGAGAAAC ((((((....))).)))	-17	39.7

Sequence	folding enthalpy [1] [kcal/mol]	Tm [2] [°C]
GCTGTGCGAAAGCCTAGC (((..((....))..)))	-18.2	44.3
GATACCGAAAGGTGGATC ((((((....)))..)))	-13	30.2
GCGTCTAAACGC ((((....))))	-23	54.4
GATCAAATTTTTGATC ((((((....))))))	-39	47.7
CGCCCGGAAACGGCTGCG ((((((....)))..)))	-21.1	46.2
GATCGGGCGGCCGATC ((((((....))))))	-57.9	61.8
GATCACAGGGTGATC ((((((...))))))	-36.8	61.2
GTTCAAGGAAACTTAAAC (((.(((....))).)))	-10.5	29
GCCGTGCCGAAAGGCGGC (((..(((....))))))	-13.9	66.8
GATCTACAATTAGATC ((((((....))))))	-21.3	35.6
GCCCAGCGAAAGCTACGC ((..(((....)))..))	-5.73	30.2
GCTCTGCGAAAGCTGCGC ((.(.((....)).).))	-18.4	44.2
GATCGAGGGCTCGATC ((((((....))))))	-46.3	53.5
GCATGGCGAAAGCAACGC ((.(.((....)).).))	-10.8	30.7
GCCCGGACGAAAGTCGGC (((..(((....))))))	-14.5	50.9
GTTCACGAAAGTGGAAAC ((((((....)))..)))	-13.4	30.9
GGACCAGGAAACTGGTTC (.(((((....))))).)	-24.6	51.8
GATCATTGCTATGATC ((((((....))))))	-36	47.8
GGGCACGGAAACGTACCC (((.(((....))).)))	-40.1	51.4
GAGAGCGGAAACGCTCCC (.(((((....))))).)	-9.72	46.1
GCGTGACCGAAAGGTCGC (((..(((....))))))	-10.1	51.6
GCTTTCGCGAAAGCGAGC (((..(((....))))))	-10.6	48.9
GGATAGGGAAACCTATTC (.(((((....))))).)	-29.4	34.9
